Measurements taken from PMC13435124 (The FASEB Journal, 2026).
Marks after values point to notes of the source that are not given here.

Key:
[1] = tested on: HMOX1 in N2a-APPswe cells; assay: HMOX1 protein levels, western blot; assay type: cell-based, mouse; details: 250 μM, 24 h, vs control
Method in brief: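 N2a-APPswe cells treated 24 h with test compound at 250 μM. HMOX1 detected by western blot after milk blocking 1 h RT; anti-HMOX1 1:1000 in 5% BSA/TBS-T overnight at 4°C, then HRP secondary 1 h RT.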

[2] = tested on: BV-2 cells exposed to LPS; assay: iNOS and pro-IL-1β protein in LPS-stimulated microglia, western blot; assay type: cell-based, mouse; details: BV-2, 250 μM, LPS 50 ng/mL, 24 h
Method in brief: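 BV-2 cells given test compound at 250 μM, LPS 50 ng/mL added 30 min later, for 24 h. iNOS and pro-IL-1β protein measured by western blot. Mean ± SEM of four independent experiments, relative to untreated control.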

[3] = tested on: BV-2 cells exposed to LPS; assay: Nitric oxide production; assay type: cell-based, mouse; details: BV-2, 250 μM, LPS 50 ng/mL, 24 h
Method in brief: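 BV-2 microglia given test compound at 250 μM, then LPS 50 ng/mL 30 min later, for 24 h. Nitrite measured in supernatants by Griess assay at 550 nm against a sodium nitrite standard curve. Mean ± SEM of four independent experiments, relative to untreated control.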

N2a-APPswe cells = assay: Nrf2 silencing; assay type: cell-based, mouse
BV-2 cells = assay: Cell metabolism, Alamar Blue; assay type: cell-based, mouse; details: 24 h, Alamar Blue (Figure S1B)
Method in brief: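 Cells exposed 24 h to test compound at 500, 250, 100, 50 or 5 μM, DMSO final up to 0.1% v/v. Resazurin 50 μM in PBS added 3 h before the end. Absorbance read at 570 nm with 620 nm reference. Highest nontoxic concentration chosen from metabolic capacity.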

[4] = tested on: Nrf2 activation in KeratinoSens cells; assay: KeratinoSens reporter gene assay; assay type: cell-based; details: 6 h; Iso 250 μM, DMF 50 μM
Method in brief: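 KeratinoSens ARE-luciferase cells (passage ≤22) plated at 1.0 × 10^4 per well in triplicate; after 24 h switched to DMEM with 1% FBS, no geneticin. Wortmannin 500 nM added 1 h before test compound at 250 μM; DMF 50 μM as positive control; DMSO ≤0.1%. After 6 h, Alamar Blue (4 h, 37°C), then luciferase read as fold over DMSO. Three independent experiments in triplicate.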

BACE1 = BACE1 (Homo sapiens, UniProt P56817); assay: BACE1 activity assay; assay type: biochemical; details: cell-free, tested at 50, 100 and 250 μM (Table S1)
[5] = Pharmacokinetics after intranasal administration; assay type: in vivo, mouse; details: for Kp: B6C3F1, mouse, inhaled or intranasal, 100 mg/kg; for AUC t / AUCinf: WT mice
Method in brief: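 WT B6C3F1 mice (25–30 g), acclimatised ≥7 days with food and water ad libitum, given test compound intranasally at 100 mg/kg. Plasma, brain and lung sampled at 5, 15, 30, 60, 120 and 180 min; n = 4. AUCt and AUCinf derived from concentration–time profiles.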

WT female mice = assay: Safety: histopathology and serum biochemistry after 1 month intranasal dosing; assay type: in vivo, mouse; details: intranasal 100 mg/kg
Method in brief: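 11-month-old WT females given intranasal PBS or test compound at 100 mg/kg for 1 month. Histopathology of heart, hippocampus, lung, liver and kidney. Serum GOT, GGT, ALP, albumin, creatinine and urea reported as mg/dL or IU/L.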

APP/PS1 female mice [6] = assay: Behavioral tests in 6-month-old females; assay type: in vivo, mouse; details: intranasal 50 mg/kg, 1 month
APP/PS1 female mice [7] = assay: Brain protein levels of 6-month-old females, western blot; assay type: in vivo, mouse; details: 50 mg/kg, 1 month
Method in brief: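 Females received PBS or test compound at 50 mg/kg (APP/PS1 only) intranasally for 1 month. Brain hAPP, BACE1, iNOS, pro-IL-1β, HMOX1 and p44/42 MAPK assessed by western blot, with milk or BSA (phospho) blocking 1 h RT. Mean ± SEM of five animals; one-way ANOVA with Dunnett's or Tukey's test, p < 0.05.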

APP/PS1 male mice [8] = assay: Novel object recognition test; assay type: in vivo, mouse; details: APP/PS1 males, 100 mg/kg, 1 month
Method in brief: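 Behavioural testing in 10-month-old APP/PS1 and WT littermate males, randomised n = 5 per group. Intranasal PBS or test compound at 100 mg/kg for 1 month. Distance travelled also recorded.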

APP/PS1 male mice [9] = assay: Aβ40 and Aβ42 levels in cortex, hippocampus and plasma; assay type: in vivo, mouse; details: 11-month-old APP/PS1 males, 100 mg/kg, 1 month
Method in brief: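 APP/PS1 and WT littermate males aged 10 months, randomised to groups of n = 5. PBS vehicle or test compound at 100 mg/kg given intranasally for 1 month. At 11 months, Aβ40 and Aβ42 measured in cortex, hippocampus and plasma; plasma Aβ42/Aβ40 ratio derived. Mean ± SEM of five animals.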

[10] = source not given; cited from earlier work

Sequence of BACE1 (P56817 46-457 limits assumed): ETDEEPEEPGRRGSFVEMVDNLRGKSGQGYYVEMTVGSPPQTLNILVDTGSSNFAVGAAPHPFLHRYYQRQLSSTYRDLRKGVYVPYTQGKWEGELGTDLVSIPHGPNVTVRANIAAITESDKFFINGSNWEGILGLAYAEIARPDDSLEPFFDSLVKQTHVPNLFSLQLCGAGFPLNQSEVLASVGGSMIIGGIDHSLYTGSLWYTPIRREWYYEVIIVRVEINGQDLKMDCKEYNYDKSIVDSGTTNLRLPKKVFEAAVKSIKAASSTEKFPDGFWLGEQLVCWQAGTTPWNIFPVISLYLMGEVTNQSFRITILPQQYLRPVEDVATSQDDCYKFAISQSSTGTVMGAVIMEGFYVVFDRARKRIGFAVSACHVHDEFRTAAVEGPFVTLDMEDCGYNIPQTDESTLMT

SMILES: CC=Cc1ccc(O)c(OC)c1 [Iso, 2‐methoxy‐4‐(prop‐1‐en‐1‐yl) phenol]
- HMOX1 protein levels [1]: significant increase
- LPS-induced iNOS protein levels [2]: reduced
- LPS-induced pro-IL-1β protein levels [2]: reduced
- LPS-triggered nitrite production [3]: significantly decreased
- Aβ40 peptide levels (N2a-APPswe cells; not transfected N2a-APPswe, silencing experiment set, 24 h): significantly decreased
- Aβ40 levels in Nrf2-silenced cells (N2a-APPswe cells; siNrf2 + Iso, N2a-APPswe, 36 h after transfection): further decreased
- highest nontoxic concentration tested (BV-2 cells): 250 µM
- Nrf2 activation (luciferase induction) [4]: induced Nrf2 activation
- BACE1 activity (BACE1): inhibited
- Kp ([5]; brain and plasma): 0.23
- Kp ([5]; lung and plasma): 6.73
- AUC t ([5]; brain, intranasal 100 mg/kg): 140.87 ^c μg.min/g
- AUCinf ([5]; brain, intranasal 100 mg/kg): 142.15 ^c μg.min/g
- dose-normalized AUC t in plasma ([5]; intranasal 100 mg/kg, mice): 5.99 µg·min/mL/kg
- dose-normalized AUCinf in plasma ([5]; intranasal 100 mg/kg, mice): 6.04 µg·min/mL/kg
- AUC t ([5]; lung, intranasal 100 mg/kg): 4030.85 ^c μg.min/g
- AUCinf ([5]; lung, intranasal 100 mg/kg): 4091.75 ^c μg.min/g
- LDL cholesterol (WT female mice; 11-month-old WT females): reduction
- hippocampus histopathology (WT female mice; WT females): Increased cell activation
- kidney histopathology (WT female mice; WT females): cellular eosinophilia and tubular epithelial hypertrophy
- liver histopathology (hepatic steatosis seen in VEH) (WT female mice; WT females): also maintained
- serum albumin (WT female mice; WT females): no alterations were detected
- serum alkaline phosphatase (ALP) (WT female mice; WT females): no alterations were detected
- serum creatinine (WT female mice; WT females): no alterations were detected
- serum gamma-glutamyl transferase (GGT) (WT female mice; WT females): no alterations were detected
- serum glutamic oxaloacetic transaminase (GOT) (WT female mice; WT females): no alterations were detected
- serum urea (WT female mice; WT females): no alterations were detected
- heart histopathology (WT female mice; WT females, vs VEH): No histopathological changes were observed
- behavior (hot plate, open field, fear conditioning) (APP/PS1 female mice [6]): no relevant behavioral alterations were observed
- decrease in brain p44/42 MAPK phosphorylated levels (APP/PS1 female mice [7]; 6-month-old APP/PS1 females): reverted
- increase in brain HMOX1 protein levels (APP/PS1 female mice [7]; 6-month-old APP/PS1 mice, p = 0.068): 1.5 fold
- brain APP protein levels (APP/PS1 female mice [7]; 6-month-old mice): not altered
- percentage of investigations in the novel object (decreased in APP/PS1 VEH) (APP/PS1 male mice [8]): reverted
- recognition index (lowered in APP/PS1 VEH) (APP/PS1 male mice [8]): reversed
- cortex Aβ40 levels (APP/PS1 male mice [9]): no alterations observed
- cortex Aβ42 levels (APP/PS1 male mice [9]): no alterations observed
- hippocampus Aβ40 levels (APP/PS1 male mice [9]): no alterations observed
- hippocampus Aβ42 levels (APP/PS1 male mice [9]): no alterations observed
- plasma Aβ40 levels (APP/PS1 male mice [9]): decreased
- plasma Aβ42 levels (APP/PS1 male mice [9]): decreased
- plasma Aβ42/Aβ40 ratio (APP/PS1 male mice [9]; not significant): partial increase
- octanol-water partition coefficient (logP) [10]: 3.04
